Experimental data as given in paper PMC10120451 (Journal of Enzyme Inhibition and Medicinal Chemistry, 2023).
≈ marks a conversion by molar mass, not a printed value. One block for each molecule: values may come before it.

Key:
[1] = biological target: PDIA1a domain (residues 18–137) of human PDIA1 (Homo sapiens, UniProt P07237); experiment: Insulin turbidity assay with recombinant PDIA1a domain; type: biochemical; details: read-out: PDIA1a IC50 (insulin reduction); PDIA1a domain 8 µg/ml
How it was run: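 PDIA1a domain (human residues 18–137) was expressed in E. coli BL21(DE3) with an N-terminal His6-tag/TEV site, then purified by Ni affinity and size exclusion. Turbidity assay: 8 µg/ml protein in 0.1 mM potassium phosphate pH 7.6 and 2 mM EDTA, with 0.08 mM DTT during preincubation. Insulin with DTT was added to final 0.15 mM insulin and 0.16 mM DTT.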

CaCo-2 cells = experiment: 72 h proliferation inhibition test; type: cell-based, human; details: SRB
HT-29 cells = experiment: 72 h proliferation inhibition test; type: cell-based, human; details: SRB
[2] = Basal cytotoxicity test, neutral red uptake; type: cell-based; details: mouse, Balb/c 3T3 mouse embryo fibroblast cells
recombinant human PDIA1 = recombinant human PDIA1 (Homo sapiens, UniProt P07237); experiment: Enzymatic insulin reduction; type: biochemical; details: for IC50: PDIA1 IC50, insulin reduction assay, full-length PDIA1 6 µg/ml (96 nM), pH 7.6, 37 °C
recombinant human PDIA1, sequence (P07237 18-508): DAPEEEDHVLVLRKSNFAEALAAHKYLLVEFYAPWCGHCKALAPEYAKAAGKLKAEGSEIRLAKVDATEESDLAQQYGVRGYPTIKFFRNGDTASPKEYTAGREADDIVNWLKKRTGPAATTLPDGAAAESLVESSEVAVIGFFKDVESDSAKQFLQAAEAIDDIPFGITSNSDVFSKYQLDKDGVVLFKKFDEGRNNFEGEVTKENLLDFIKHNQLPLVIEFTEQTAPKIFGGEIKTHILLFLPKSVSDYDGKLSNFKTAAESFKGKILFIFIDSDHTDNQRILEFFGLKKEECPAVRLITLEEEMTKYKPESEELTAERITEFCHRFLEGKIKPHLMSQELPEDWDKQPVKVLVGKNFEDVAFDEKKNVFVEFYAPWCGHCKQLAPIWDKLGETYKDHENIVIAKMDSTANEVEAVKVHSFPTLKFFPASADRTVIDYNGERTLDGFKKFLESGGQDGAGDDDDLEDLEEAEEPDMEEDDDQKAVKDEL

recombinant human PDIA3 = biological target: T1, recombinant human PDIA3 (Homo sapiens, UniProt P30101); experiment: Enzymatic insulin reduction; type: biochemical
T1 sequence (P30101 25-505): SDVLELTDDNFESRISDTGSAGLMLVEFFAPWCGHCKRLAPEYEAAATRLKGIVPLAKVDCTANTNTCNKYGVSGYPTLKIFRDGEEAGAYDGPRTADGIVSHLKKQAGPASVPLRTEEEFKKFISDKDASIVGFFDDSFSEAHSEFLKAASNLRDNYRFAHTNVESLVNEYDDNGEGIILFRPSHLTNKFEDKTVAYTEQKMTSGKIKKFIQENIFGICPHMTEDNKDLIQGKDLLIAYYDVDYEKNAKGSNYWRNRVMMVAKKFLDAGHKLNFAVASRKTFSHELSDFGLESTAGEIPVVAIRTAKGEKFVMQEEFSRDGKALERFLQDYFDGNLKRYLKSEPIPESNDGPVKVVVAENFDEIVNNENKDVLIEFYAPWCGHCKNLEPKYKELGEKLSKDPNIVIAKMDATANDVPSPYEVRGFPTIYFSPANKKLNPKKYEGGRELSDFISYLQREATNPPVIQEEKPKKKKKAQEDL
How it was run: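 Recombinant human PDIA3 (E. coli-expressed), 12 µg/ml (205 nM), was preincubated with test compound in 0.1 mM phosphate buffer pH 7.6, 2 mM EDTA and 0.08 mM DTT. Final DMSO was below 1%. Reaction was started with insulin plus DTT (final 0.15 mM insulin, 0.16 mM DTT). β-chain aggregation turbidity was read at 650 nm for 60 min at 37 °C.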

arterial thrombosis = experiment: Rat model of arterial thrombosis; type: in vivo; details: intravenously, 10 min prior to induction of arterial thrombosis, rats
How it was run: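 Wistar rats were anaesthetised with pentobarbital (40 mg/kg i.p.) on a 37 °C heated table. Right common carotid artery was stimulated at 1 mA for 10 min via an anode under the artery and a subcutaneous hind-limb cathode.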

PDIA1a domain (residues 18–137) of human PDIA1, sequence (P07237 18-137): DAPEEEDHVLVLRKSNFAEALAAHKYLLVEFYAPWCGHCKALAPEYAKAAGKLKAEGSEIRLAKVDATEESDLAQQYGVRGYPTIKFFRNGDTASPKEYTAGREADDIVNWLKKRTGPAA

IC50 [1]: 13 ± 0.6 µM
IC50, 72-h antiproliferative assay, CaCo-2 (CaCo-2 cells): 0.41 ± 0.1 mg/L (≈ 1.08 µM)
IC50, 72-h antiproliferative assay, HT-29 (HT-29 cells): 0.41 ± 0.05 mg/L (≈ 1.08 µM)
Molecule: COc1ccc(N2C(=O)/C(=C\c3ccc([N+](=O)[O-])s3)SC2=S)cc1 [CCF642]

Molecule: Cc1ccc(S(=O)(=O)N2CC2C=O)cc1 (stereo not drawn) [Compound C-3262, 1-(p-tolylsulphonyl)aziridine-2-carbaldehyde]
IC50 at 24 h [2]: 4 ± 0.2 µM

Molecule: CC(=O)C1CN1S(=O)(=O)c1ccc(C)cc1 (stereo not drawn) [Compound C-3263, 1-[1-(p-tolylsulphonyl)aziridin-2-yl]ethanone]
IC50 (recombinant human PDIA1): 15.6 ± 0.8 µM
IC50 at 24 h [2]: 8 ± 1 µM

Molecule: CCCCc1ccc(S(=O)(=O)N2CC2C(C)=O)cc1 (stereo not drawn) [Compound C-3272, 1-[1–(4-Butylphenyl)sulphonylaziridin-2-yl]ethanone]
IC50 at 24 h [2]: < 1 µM

Molecule: CCCCc1ccc(S(=O)(=O)N2CC2C=O)cc1 (stereo not drawn) [Compound C-3273, 1–(4-Butylphenyl)sulphonylaziridine-2-carbaldehyde]
IC50 (recombinant human PDIA1): 3.2 ± 0.2 µM
IC50 (recombinant human PDIA3): 5.4 ± 0.2 µM
IC50 at 24 h [2]: < 1 µM

Molecule: Cc1ccc(S(=O)(=O)N2CC2C#N)cc1 (stereo not drawn) [Compound C-3314, 1-(p-tolylsulphonyl)aziridine-2-carbonitrile]
IC50 (recombinant human PDIA3): 188 ± 7.5 µM
IC50 at 24 h [2]: 52 ± 3 µM

Molecule: Cc1ccc(S(=O)(=O)N2CC2C(=O)O)cc1 (stereo not drawn) [Compound C-3612, Lithium 1-tosylaziridine-2-carboxylate]
IC50 at 24 h [2]: 2610 ± 89 µM

IC50, 72-h antiproliferative assay, CaCo-2 (CaCo-2 cells): 9.12 ± 3.4 mg/L (≈ 28.7 µM)
IC50, 72-h antiproliferative assay, HT-29 (HT-29 cells): 12.64 ± 8.4 mg/L (≈ 39.8 µM)
Molecule: O=C(C1CC1)N1CCN(Cn2sc3ccccc3c2=O)CC1 [LOC14]

Molecule: NC(=O)C1CN1 (stereo not drawn) [Leakadine, 2-carbamoylaziridine]
inhibition at 1000 µM (recombinant human PDIA1; read-out: Inhibition of PDIA1 activity): ~30%

Molecule: O=c1c(O[C@@H]2O[C@H](CO)[C@@H](O)[C@H](O)[C@H]2O)c(-c2ccc(O)c(O)c2)oc2cc(O)cc(O)c12 [isoquercetin]
effect on arterial thrombus formation (thrombus weight) (arterial thrombosis): only tended to reduce thrombosis

IC50 (recombinant human PDIA1): 4 ± 0.3 µM
IC50 (recombinant human PDIA3): > 200 µM
Molecule: C[C@@H]1O[C@@H](OC[C@H]2O[C@@H](Oc3c(-c4ccc(O)c(O)c4)oc4cc(O)cc(O)c4c3=O)[C@H](O)[C@@H](O)[C@@H]2O)[C@H](O)[C@H](O)[C@H]1O [rutin]
effect on arterial thrombus formation (thrombus weight) (arterial thrombosis): significantly inhibited arterial thrombus formation

IC50 [1]: 18.3 ± 0.7 µM
Molecule: PACMA31
